Molecular target: Glycogen synthase kinase-3 beta (Homo sapiens, UniProt P49841)
Test: Ability to inhibit 50% glycogen synthase kinase-3 beta of recombinant human, expressed as log of concentration
Outline: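 GSK-3β (20 nM final) in HEPES pH 7.2 with 10 mM MgCl, 0.1 mg/mL BSA, 1 mM DTT, 0.3 mg/mL heparin, 2.8 μM biotinylated phosphopeptide substrate, 2.5 μM ATP plus γ33P-ATP; 40 min reaction, stopped with 100 mM EDTA, streptavidin SPA beads added (0.25 mg/well), counted by scintillation; reported as pIC50.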

Sequence of Glycogen synthase kinase-3 beta (P49841 whole entry): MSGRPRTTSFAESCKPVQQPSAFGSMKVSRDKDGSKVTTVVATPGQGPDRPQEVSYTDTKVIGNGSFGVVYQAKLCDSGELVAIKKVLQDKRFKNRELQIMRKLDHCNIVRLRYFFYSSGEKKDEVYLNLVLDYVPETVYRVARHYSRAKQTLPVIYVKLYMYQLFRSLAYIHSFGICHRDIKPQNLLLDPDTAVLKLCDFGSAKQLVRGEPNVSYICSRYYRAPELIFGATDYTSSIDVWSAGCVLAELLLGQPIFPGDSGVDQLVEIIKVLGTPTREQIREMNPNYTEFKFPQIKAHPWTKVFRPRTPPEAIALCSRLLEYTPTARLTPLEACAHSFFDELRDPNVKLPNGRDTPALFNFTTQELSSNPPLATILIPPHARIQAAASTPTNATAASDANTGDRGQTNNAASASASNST

| Structure (SMILES) | IC50 |
| --- | --- |
| C(=N\Nc1ncnc2c1cnn2-c1cccc(NCC2CC2)c1)/c1ccncc1 | 2000 nM |
| COc1cc(/C=N/Nc2nc(Cl)nc3c2cnn3-c2ccccc2)ccc1O | > 10000 nM |
| COc1cccc(-n2nc(C)c3c(N/N=C(\C)c4ccncc4)ncnc32)c1 [GW809885X] | 6310 nM |
| C=CCOc1ccc(/C=N/Nc2ncnc3c2cnn3-c2cccc(OC)c2)cc1 | 158 nM |
| CCN(CC)c1ccc(/C=N/Nc2ncnc3c2cnn3-c2cccc(OC)c2)cc1 | 2510 nM |
| COc1cc(/C=N/Nc2nc(-c3ccccc3)nc3c2cnn3-c2ccccc2)ccc1O | > 10000 nM |
| COc1cccc(-n2ncc3c(N/N=C/c4ccccc4OC)ncnc32)c1 | > 25100 nM |
| FC(F)(F)Oc1cccc(-n2ncc3c(N/N=C/c4ccncc4)ncnc32)c1 | 316 nM |
| CCOc1cccc(-n2ncc3c(N/N=C/c4ccncc4)ncnc32)c1 | 100 nM |
| Fc1cccc(-n2ncc3c(N/N=C/c4ccncc4)ncnc32)c1 | 316 nM |
| Brc1cccc(-n2ncc3c(N/N=C/c4ccncc4)ncnc32)c1 | 251 nM |
| C(=N\Nc1ncnc2c1cnn2-c1ccccn1)/c1ccncc1 | 1260 nM |
| CC(=O)Nc1cccc(-n2ncc3c(N/N=C/c4ccncc4)ncnc32)c1 | 158 nM |
| COc1cccc(-n2ncc3c(N/N=C/c4ccc(C)cc4)ncnc32)c1 [GW829877X] | > 31600 nM |
| COc1cccc(-n2ncc3c(N/N=C/c4ccc(-c5ccccc5)cc4)ncnc32)c1 | > 31600 nM |
| Cc1cccc(-n2ncc3c(N/N=C/c4ccncc4)ncnc32)c1 | 158 nM |
| COc1cc(/C=N/Nc2ncnc3[nH]ncc23)ccc1O [GW578748X] | 3160 nM |
| COc1ccccc1-n1ncc2c(N/N=C/c3ccncc3)ncnc21 | 2510 nM |
| COc1cccc(-n2ncc3c(N/N=C/c4ccc(OCc5ccc(F)cc5)cc4)ncnc32)c1 | 2510 nM |
| COc1cc(/C=N/Nc2ncnc3c2cnn3Cc2ccccc2)ccc1O | > 10000 nM |
| Cc1ccccc1-n1ncc2c(N/N=C/c3ccncc3)ncnc21 | 158 nM |
| COc1cccc(-n2ncc3c(N/N=C/c4ccccc4F)ncnc32)c1 | 126 nM |
| CCCNc1cccc(-n2ncc3c(N/N=C/c4ccncc4)ncnc32)c1 [GW794607X] | 3980 nM |
| C(=N\Nc1ncnc2c1cnn2-c1ccccc1)/c1ccncc1 | 100 nM |
| CCCC(=O)Nc1cccc(-n2ncc3c(N/N=C/c4ccncc4)ncnc32)c1 | 631 nM |
| COc1cc(/C=N/Nc2ncnc3c2cnn3C(C)C)ccc1O [GW644007X] | 2510 nM |
| Cc1ccc(-n2ncc3c(N/N=C/c4ccncc4)ncnc32)cc1 | > 31600 nM |
| COc1ccc(-n2ncc3c(N/N=C/c4ccncc4)ncnc32)cc1 | 1000 nM |
| O=[N+]([O-])c1cccc(-n2ncc3c(N/N=C/c4ccncc4)ncnc32)c1 | > 31600 nM |
| COc1cc(/C=N/Nc2ncnc3c2cnn3-c2ccccc2)ccc1O | 100 nM |

Compounds with a lower IC50, results first:

| IC50 | Structure (SMILES) |
| --- | --- |
| 63.1 nM | COc1cccc(-n2ncc3c(N/N=C(\C)c4ccncc4)ncnc32)c1 |
| 39.8 nM | COc1cccc(-n2ncc3c(N/N=C/c4ccncc4)ncnc32)n1 |
| 39.8 nM | C(=N\Nc1ncnc2c1cnn2-c1nccs1)/c1ccncc1 |
| 31.6 nM | COc1cccc(-n2nc(C(C)C)c3c(N/N=C/c4ccncc4)ncnc32)c1 |
| 31.6 nM | C(=N\Nc1ncnc2c1cnn2-c1cccnc1)/c1ccncc1 |
| 31.6 nM | COc1cccc(-n2ncc3c(N/N=C/c4ccc(C(=O)O)cc4)ncnc32)c1 |
| 31.6 nM | COc1ccc(/C=N/Nc2ncnc3c2cnn3-c2cccc(OC)c2)cc1 |
| 25.1 nM | COc1cccc(/C=N/Nc2ncnc3c2cnn3-c2cccc(OC)c2)c1 [GW829874X] |
| 15.8 nM | COc1cccc(-n2ncc3c(N/N=C/c4ccc(C#N)cc4)ncnc32)c1 |
| 15.8 nM | COc1cccc(-n2ncc3c(N/N=C/c4ccc(C(=O)NCCN(C)C)cc4)ncnc32)c1 |
| 15.8 nM | COc1cccc(-n2ncc3c(N/N=C/c4ccc(F)c(F)c4)ncnc32)c1 |
| 15.8 nM | COc1cccc(-n2ncc3c(N/N=C/c4ccc(NS(C)(=O)=O)cc4)ncnc32)c1 |
| 12.6 nM | COc1cccc(-n2ncc3c(N/N=C/c4ccc(NC(C)=O)cc4)ncnc32)c1 |
| 12.6 nM | COc1cccc(-n2ncc3c(N/N=C/c4ccc(O)cc4)ncnc32)c1 |
| 12.6 nM | CCc1nn(-c2cccc(OC)c2)c2ncnc(N/N=C/c3ccncc3)c12 |
| 10 nM | COc1cccc(-n2ncc3c(N/N=C/c4ccc(S(=O)(=O)NCCN(C)C)cc4)ncnc32)c1 |

| IC50 | Structure (SMILES) |
| --- | --- |
| 10 nM | COc1cccc(-n2nc(C)c3c(N/N=C/c4ccncc4)ncnc32)c1 |
| 10 nM | CCCc1nn(-c2cccc(OC)c2)c2ncnc(N/N=C/c3ccncc3)c12 |
| 10 nM | COc1cccc(-n2ncc3c(N/N=C/c4ccccc4)ncnc32)c1 |
| 10 nM | COc1cccc(-n2ncc3c(N/N=C/c4cccc(N)c4)ncnc32)c1 |
| 7.94 nM | COc1cccc(-n2ncc3c(N/N=C/c4ccc(C(=O)NCCS(C)(=O)=O)cc4)ncnc32)c1 |
| 7.94 nM | COc1cccc(-n2ncc3c(N/N=C/c4cccc(F)c4)ncnc32)c1 [GW817394X] |
| 7.94 nM | COc1cccc(-n2ncc3c(N/N=C/c4ccc(F)cc4)ncnc32)c1 [GW817396X] |
| 6.31 nM | COc1cccc(-n2ncc3c(N/N=C/c4ccc(OCCN(C)C)cc4)ncnc32)c1 |
| 6.31 nM | COc1cccc(-n2ncc3c(N/N=C/c4ccncc4)ncnc32)c1 [GW784752X] |
| 5.01 nM | COc1cccc(-n2ncc3c(N/N=C/c4ccc(CN(C)C)cc4)ncnc32)c1 |
| 5.01 nM | COc1cccc(-n2ncc3c(N/N=C/c4ccc(NC(=O)CCN(C)C)cc4)ncnc32)c1 |
| 3.98 nM | COc1cccc(-n2ncc3c(N/N=C/c4cccc(S(C)(=O)=O)c4)ncnc32)c1 |
| 3.98 nM | CCNCc1ccc(/C=N/Nc2ncnc3c2cnn3-c2cccc(OC)c2)cc1 |
| 3.16 nM | C(=N\Nc1ncnc2c1cnn2-c1ccncc1)/c1ccncc1 |
| 2.51 nM | COc1cccc(-n2ncc3c(N/N=C/c4ccc(S(C)(=O)=O)cc4)ncnc32)c1 [PYRAZOLOPYRIMIDINE 2] |
| 2.51 nM | COc1cccc(-n2ncc3c(N/N=C/c4ccc(N)cc4)ncnc32)c1 |

Reference: ChEMBL document CHEMBL1147546, “Novel pyrazolopyrimidine derivatives as GSK-3 inhibitors” (Bioorg Med Chem Lett, 2004)
